This passage reports Inhibition and IC50 results from ChEMBL document CHEMBL1146621, “Antiplatelet activity of benzylisoquinoline derivatives oxidized by cerium(IV) ammonium nitrate” (Bioorg Med Chem Lett, 2003).

Assay type in all cases: functional
Experiment [1] can be described thus: In vitro inhibition of Arachidonic acid (100 uM) induced platelet aggregatory activity.
Experiment [2] can be described thus: In vitro inhibition of Collagen (10 ug/mL) induced platelet aggregatory activity. Summed up:
(§1)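 Platelets were preincubated with test agent or vehicle (DMSO 0.5%) at 37 °C for 3 min before the inducer was added, and aggregation was then followed. Aspirin served as the positive control. IC50 values are reported as means ± SE (n=3).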

Experiment [3] is described as follows: Percentage inhibition against platelet activating factor (2 ng/mL) induced platelet aggregatory activity.
Experiment [4] is described as follows: Percentage inhibition against thrombin induced platelet aggregatory activity. The arrangement: concentration or dose not given beside the values.
Experiment [5] in a line: In vitro inhibition of Collagen (10 ug/mL) induced platelet aggregatory activity.
Experiment [6] in a line: Inhibitory concentration required against Arachidonic acid (100 uM) induced platelet aggregatory activity. Summed up: as §1
Experiment [7] in a line: Percentage inhibition against Platelet activating factor (2 ng/mL) induced platelet aggregatory activity.

`COc1cccc(C(=O)C2=NCCc3cc(OC)c(OC)cc32)c1`: the Inhibition (in general, the percentage by which the read-out fell short of the control) came to 48% in experiment [1], 31% in experiment [2], 15% in experiment [3] and 14% in experiment [4].
In the case of `COc1cc2ccnc(C(=O)c3ccc(Cl)cc3)c2cc1OC`, the results for the Inhibition in experiment [1] and in experiment [4] were 11% and 9%, respectively. Moreover, in experiment [5], the concentration for half-maximal inhibition (IC50) (commonly the midpoint of a concentration-inhibition curve) amounted to 89.2 µM.
Regarding `COc1cc2c(cc1OC)C(C(=O)c1ccccc1Cl)=NCC2`, the Inhibition in experiment [1] stood at 27%; in experiment [3], 20%; in experiment [4], 9%. The compound also showed a concentration for half-maximal inhibition (IC50) in experiment [5] of 88.1 µM.
With `COc1ccc(C(=O)C2=NCCc3cc(OC)c(OC)cc32)cc1`, the Inhibition in experiment [1] is recorded as 19%; in experiment [3], 41%; in experiment [4], 10%. The compound also showed an IC50 in experiment [5] of 87 µM.
On to `COc1cc2ccnc(C(=O)c3ccccc3Cl)c2cc1OC`, for which the IC50 was determined as 77.1 µM in experiment [6], 52.1 µM in experiment [5] and 82 µM in experiment [7]. The compound further came in with an Inhibition in experiment [4] of 30%.
As for `COc1cc2ccnc(Cc3ccc(Br)cc3)c2cc1OC`, the figures for the IC50 in experiment [6] and in experiment [5] were 94 µM and 55.6 µM, respectively. Further, the Inhibition in experiment [3] came to 8%; in experiment [4], 11%.
Regarding `COc1cc2ccnc(C(=O)c3ccccc3OC)c2cc1OC`, the Inhibition is reported as 50% in experiment [1], 39% in experiment [2], 35% in experiment [3] and 1% in experiment [4].
Turning to `COc1cc2ccnc(Cc3ccccc3Br)c2cc1OC`, the figures for the Inhibition in experiment [1], in experiment [3] and in experiment [4] were 46%, 8% and 7%, respectively. Half-maximal inhibition in experiment [5] (IC50) was put at 99.2 µM.
As to `COc1cc2c(cc1OC)C(C(=O)c1cccc(Br)c1)=NCC2`, the figures for the Inhibition in experiment [1] and in experiment [4] were 23% and 4%, respectively. For the same compound, the values for the IC50 in experiment [5] and in experiment [7] were 74.5 µM and 75.8 µM, respectively.
For `COc1cc2ccnc(Cc3ccc(Cl)cc3)c2cc1OC`, the IC50 stood at 51.3 µM in experiment [6] and 32.7 µM in experiment [5]. The Inhibition stood at 26% in experiment [3] and 28% in experiment [4].
Consider `COc1ccccc1Cc1nccc2cc(OC)c(OC)cc12`, for which the IC50 in experiment [6] came out at 66.2 µM; in experiment [5] it was 51.2 µM. Besides, the Inhibition is 20% in experiment [3] and 8% in experiment [4].
In the case of `COc1ccc(C(=O)c2nccc3cc(OC)c(OC)cc23)cc1`, the Inhibition in experiment [1] is reported as 20%; in experiment [4] it was 4%. Besides, the IC50 in experiment [5] was found to be 97 µM; in experiment [7], 64.7 µM.
For `COc1cc2ccnc(C(=O)c3ccc(Br)cc3)c2cc1OC`, the Inhibition came to 22% in experiment [1], 36% in experiment [2], 44% in experiment [3] and 5% in experiment [4].
In the case of `COc1cc2ccnc(Cc3cccc(Cl)c3)c2cc1OC`, the values for the IC50 in experiment [6] and in experiment [5] were 90.2 µM and 73.6 µM, respectively. Also, the results for the Inhibition in experiment [3] and in experiment [4] were 11% and 18%, respectively.
Taken in the same sequence, the figures for `COc1cc2ccnc(Cc3cccc(Br)c3)c2cc1OC` were 68.8 µM, 48.9 µM, 23% and 8%.
For `CC(=O)Oc1ccccc1C(=O)O` [ASPIRIN], in that order: 34.6 µM, 34.9 µM, 2% and 81%.
Consider `COc1ccc(Cc2nccc3cc(OC)c(OC)cc23)cc1`, for which the IC50 came to 59.2 µM in experiment [6] and 36.7 µM in experiment [5]. For the same compound, the results for the Inhibition in experiment [3] and in experiment [4] were 52% and 26%, respectively.
Take `COc1cc2c(cc1OC)C(C(=O)c1ccc(Cl)cc1)=NCC2`: the Inhibition in experiment [1] stood at 48%; in experiment [3], 22%; in experiment [4], 18%. In experiment [5], half-maximal inhibition (IC50) required 66.1 µM.
For the compound `COc1cc2ccnc(C(=O)c3ccccc3Br)c2cc1OC`, the figures for the Inhibition in experiment [1], in experiment [3] and in experiment [4] were 49%, 25% and 6%, respectively. In experiment [5], the IC50 was found to be 77.3 µM.
Take `COc1cc2ccnc(Cc3ccccc3Cl)c2cc1OC`: the figures for the Inhibition in experiment [1], in experiment [3] and in experiment [4] were 34%, 13% and 8%, respectively. The same compound registered an IC50 in experiment [5] of 72.3 µM.
Regarding `COc1cccc(C(=O)c2nccc3cc(OC)c(OC)cc23)c1`, the IC50 is 37.7 µM in experiment [6], 39.1 µM in experiment [5] and 73 µM in experiment [7]. The compound further came in with an Inhibition in experiment [4] of 46%.
As to `COc1cccc(Cc2nccc3cc(OC)c(OC)cc23)c1`, the Inhibition in experiment [1] was determined as 39%; in experiment [2] it was 46%; in experiment [3], 12%; in experiment [4], 5%.
For `COc1cc2c(cc1OC)C(C(=O)c1ccc(Br)cc1)=NCC2`, the Inhibition in experiment [1] is on record as 6%; in experiment [2], 20%; in experiment [3] it was 10%; in experiment [4], 4%.
On to `COc1cc2ccnc(C(=O)c3cccc(Cl)c3)c2cc1OC`, for which the Inhibition in experiment [1] came to 35%; in experiment [3] it was 47%; in experiment [4] it was 4%. This compound also yielded an IC50 in experiment [5] of 72.6 µM.
For the compound `COc1cc2ccnc(C(=O)c3cccc(Br)c3)c2cc1OC`, the Inhibition is 35% in experiment [1] and 5% in experiment [4]. Besides, the values for the IC50 in experiment [5] and in experiment [7] were 69 µM and 85 µM, respectively.
For the compound `COc1cc2c(cc1OC)C(C(=O)c1ccccc1OC)=NCC2`, the Inhibition in experiment [1] came out at 21%; in experiment [2] it was 18%; in experiment [3] it was 26%; in experiment [4], 8%.
Regarding `COc1ccc(C(O)c2nccc3cc(OC)c(OC)cc23)cc1` (stereo unspecified), the Inhibition was 44% in experiment [1], 18% in experiment [3] and 9% in experiment [4]. Half-maximal inhibition in experiment [5] (IC50) was put at 58.9 µM.
Take `COc1cc2c(cc1OC)C(C(=O)c1cccc(Cl)c1)=NCC2`: the Inhibition in experiment [1] was determined as 25%; in experiment [2] it was 35%; in experiment [3] it was 32%; in experiment [4], 3%.
